Entries after “also recorded” stand apart in the source; their conditions may differ. Structures can show the parent of a compound that is named as a salt. Where two headings read alike, the source gives them in different places.
Assays:
[1] = system: HFF cells; assay: In vitro toxicity assay on HFF host cells; type: cell-based, human; settings: HFF used as host cells in the parasite assay
[2] = system: THdhxgTRP tachyzoites transfected with pLK47; assay: Insertional mutagenesis experiments: selection of resistant mutants; type: cell-based, Toxoplasma gondii; settings: prolonged incubation (six weeks); data not shown
[3] = system: mice; assay: In vivo toxicity in uninfected mice dosed orally; settings: for Day of Death: Challenge None, B7 mice; for toxic effects on oral dosing (survival, well-being criteria): gavage daily for nine days, 100mg/kg
[4] = system: T. gondii TgGoatUS4 oocysts; assay: Mouse model of T. gondii oocyst infection, TgGoatUS4 oocysts; type: in vivo, Toxoplasma gondii; settings: 25 or 100 mg/kg, versus untreated infected mice
Outline: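 Mice, 5 per group, were challenged orally with TgGoatUS4 oocysts that had been sporulated in 2% sulfuric acid and neutralised with 3.3% NaOH. Test compound was given at 100 or 25 mg/kg as a 1 mL suspension by oral gavage in 1% DMSO/5% PEG 400/94% of 0.5% CMC. Controls were compound-only and untreated infected mice. Survival was observed daily, with tachyzoites sought in tissue smears.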

[5] = system: T. gondii tachyzoites; assay: In vitro inhibition of T. gondii tachyzoites; type: cell-based, Toxoplasma gondii; settings: for MIC50 / MIC90: T. gondii tachyzoites in vitro; for activity against T. gondii tachyzoites in words: in vitro, only MIC50 ≤ 1 μM considered active
[6] = system: P. falciparum TM91-C235; assay: Malaria SYBR Green I-based fluorescence; type: cell-based, Plasmodium falciparum; settings: for IC50: Plasmodium falciparum, 72 h; for efficacy against TM91-C235 compared with D6: comparison of IC50 values of the two strains
[7] = system: P. falciparum D6 (CDC/Sierra Leone); assay: Malaria SYBR Green I-based fluorescence; type: cell-based; settings: Plasmodium falciparum, D6, 72 h, read-out: D6 IC50
[8] = system: RH-YFP tachyzoites; assay: Determination of static or cidal effects on RH-YFP tachyzoites; type: cell-based, Toxoplasma gondii; settings: 1 μM; for static or cidal effect: Conditions A-D, growth assessed at days 11, 17, 25; for duration of treatment giving a cidal effect: compound removed after treatment
[9] = Hydrolytic stability on incubation in THF and buffer; settings: mixture of THF and buffer (pH 7.4 or pH 8.5); data not shown
[10] = system: T. gondii Me-49 oocysts; assay: Mouse model of T. gondii oocyst infection, ME49 oocysts; type: in vivo, Toxoplasma gondii; settings: 25 or 100 mg/kg, versus untreated infected mice
Outline: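 […] female mice (~25 g), 5 per group. Each mouse received test compound at 100 or 25 mg/kg (2.5 or […], 1.0 mL) by oral gavage in 1% DMSO/5% PEG 400/94% of 0.5% CMC, with or without 100 acid-sporulated, NaOH-neutralised ME49 oocysts orally. Controls were compound-only and oocyst-only groups. Mice were observed daily for survival. Infection was confirmed by tachyzoites in tissue smears.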

**Q.** For “2-((2,4-bis(trifluoromethyl)phenyl)carbamoyl)-4-chlorophenyl(2-hydrazinyl-2-oxoethyl) (methyl)carbamate hydrochloride [Compound 14b]”, which Toxicity [1] is on record?
**A.** The Toxicity was over 1000 nM.

**Q.** And the “growth of insertional mutant parasites in the presence of compound” value [2]?
**A.** The value was “No parasite growth”.

**Q.** What about the “Day of Death” value ([3]; 25 mg/kg oral gavage) of the same compound?
**A.** Its value is “None”.

**Q.** And the “Day of Death” value ([3]; 100 mg/kg oral gavage)?
**A.** Its value is “None”.

**Q.** And the “toxic effects on oral dosing (survival, well-being criteria)” value [3]?
**A.** The value was “all mice were alive and appeared healthy”.

**Q.** What about the increased survival [4] of the same compound?
**A.** The increased survival was 1 days.

**Q.** With “5-chloro-2-hydroxy-N-(3,4,5-trimethoxyphenyl)benzamide [Compound 3q]” as the compound, how does the MIC50 [5] read?
**A.** The MIC50 was over 1 µM.

**Q.** And the MIC90 [5]?
**A.** Its MIC90 is over 1 µM.

**Q.** What about the “activity against T. gondii tachyzoites in words” value (“activity” for short) [5] of the same compound?
**A.** Its value is “devoid of activity; also recorded: inactive”.

**Q.** For “5-chloro-2-hydroxy-N-(5-methoxy-2-methylphenyl)benzamide [Compound 3x]”, which MIC50 [5] is on record?
**A.** The MIC50 was over 1 µM.

**Q.** And the MIC90 [5]?
**A.** The MIC90 was over 1 µM.

**Q.** With “5-chloro-N-(3-cyano-4-fluorophenyl)-2-hydroxybenzamide [Compound 3t]” as the compound, how does the MIC50 [5] read?
**A.** The MIC50 was over 1 µM.

**Q.** What about the MIC90 [5] of the same compound?
**A.** Its MIC90 is over 1 µM.

**Q.** With `CCN(CC)CCCC(C)Nc1ccnc2cc(Cl)ccc12` (stereo not drawn) [Chloroquine, reference compound] as the compound, how does the IC50 ([6]; read-out: C235 IC50) read?
**A.** Its IC50 is 89 nM.

**Q.** And the IC50 [7]?
**A.** Its IC50 is 7 nM.

**Q.** For `CC(C)(C)c1cccc(NC(=O)c2cc(Cl)ccc2O)c1` [Compound 3i, N-(3-tert-butylphenyl)-5-chloro-2-hydroxybenzamide], which “activity” value [5] is on record?
**A.** The value was “much more active than 3l”.

**Q.** And the “static or cidal effect” value [8]?
**A.** The value was “parasitostatic; also recorded: static effect”.

**Q.** What about the IC50 ([6]; read-out: C235 IC50, multi-drug resistant strain TM91-C235, 72 hours) of the same compound?
**A.** The IC50 was over 6500 nM.

**Q.** And the “efficacy against TM91-C235 compared with D6” value [6]?
**A.** Its value is “two-fold higher IC50”.

**Q.** And the Toxicity [1]?
**A.** The Toxicity was over 1000 nM.

**Q.** And the “growth of insertional mutant parasites in the presence of compound” value [2]?
**A.** Its value is “No parasite growth”.

**Q.** What does the source list for `O=C(Nc1cc(C(F)(F)F)cc(C(F)(F)F)c1)c1cc(Cl)ccc1O` [Compound 3j]?
**A.** activity against T. gondii tachyzoites in words [5]: promising activity; static or cidal effect [8]: parasitocidal; also recorded: cidal; duration of treatment giving a cidal effect [8]: cidal effect after four days of treatment; efficacy against TM91-C235 compared with D6 [6]: equally effective; Toxicity [1]: >1000 nM; growth of insertional mutant parasites in the presence of compound [2]: No parasite growth

**Q.** For `O=C(Nc1ccc([N+](=O)[O-])cc1Cl)c1ccccc1O` [Compound 3k, N-(2-chloro-4-nitrophenyl)-2-hydroxybenzamide], which “activity” value [5] is on record?
**A.** The value was “eliminated activity altogether”.

**Q.** Which “activity” value [5] does the source give for `COc1ccc(NC(=O)c2cc(Cl)ccc2O)cc1OC` [Compound 3v, 5-chloro-N-(3,4-dimethoxyphenyl)-2-hydroxybenzamide] here?
**A.** Its value is “devoid of activity”.

**Q.** Which MIC50 [5] does the source give for `O=C(Nc1cccc(OC(F)F)c1)c1cc(Cl)ccc1O` [Compound 3z, 5-chloro-N-(3-(difluoromethoxy)phenyl)-2-hydroxybenzamide] here?
**A.** Its MIC50 is over 1 µM.

**Q.** What about the MIC90 [5] of the same compound?
**A.** Its MIC90 is over 1 µM.

**Q.** Which “activity” value [5] does the source give for `Nc1ccc(NC(=O)c2cc(Cl)ccc2O)c(Cl)c1` [Compound 5, N-(4-amino-2-chlorophenyl)-5-chloro-2-hydroxybenzamide hydrochloride] here?
**A.** Its value is “all activity was lost; also recorded: destroyed”.

**Q.** What does the source list for `O=C(Oc1ccc(Cl)cc1C(=O)Nc1ccc([N+](=O)[O-])cc1Cl)c1ccccc1` [Compound 7a, 4-chloro-2-((2-chloro-4-nitrophenyl)carbamoyl)phenyl benzoate]?
**A.** activity against T. gondii tachyzoites in words [5]: apparent increase in potency over 4; static or cidal effect [8]: parasitocidal; also recorded: cidal; duration of treatment giving a cidal effect [8]: cidal effect after four days of treatment; stability against hydrolysis [9]: hydrolytically labile; efficacy against TM91-C235 compared with D6 [6]: equally effective; Toxicity [1]: >1000 nM; growth of insertional mutant parasites in the presence of compound [2]: No parasite growth

**Q.** With `COC(=O)[C@@H]1CCCN1C(=O)Oc1ccc(Cl)cc1C(=O)Nc1ccc([N+](=O)[O-])cc1Cl` [Compound 7b, (S)-1-(4-chloro-2-((2-chloro-4-nitrophenyl)carbamoyl)phenyl) 2-methyl pyrrolidine-1,2-dicarboxylate] as the compound, how does the stability against hydrolysis [9] read?
**A.** Its stability against hydrolysis is “much more stable against hydrolysis”.

**Q.** With `O=C(Nc1ccc([N+](=O)[O-])cc1Cl)c1cc(Cl)ccc1OC(=O)N1CCOCC1` [Compound 7c, 4-chloro-2-((2-chloro-4-nitrophenyl)carbamoyl)phenyl morpholine-4-carboxylate] as the compound, how does the “activity” value [5] read?
**A.** Its value is “devoid of activity”.

**Q.** And the stability against hydrolysis [9]?
**A.** Its stability against hydrolysis is “much more stable against hydrolysis”.

**Q.** For `CN1CCN(C(=O)Oc2ccc(Cl)cc2C(=O)Nc2ccc([N+](=O)[O-])cc2Cl)CC1` [Compound 7d, 4-chloro-2-((2-chloro-4-nitrophenyl)carbamoyl)phenyl 4-methylpiperazine-1-carboxylate], which “activity” value [5] is on record?
**A.** Its value is “modest activity; also recorded: devoid of activity”.

**Q.** What about the stability against hydrolysis [9] of the same compound?
**A.** The stability against hydrolysis was “much more stable against hydrolysis”.

**Q.** What does the source list for `CN(CC(=O)NN)C(=O)Oc1ccc(Cl)cc1C(=O)Nc1ccc([N+](=O)[O-])cc1Cl.Cl` [Compound 14a, 4-chloro-2-((2-chloro-4-nitrophenyl)carbamoyl)phenyl (2-hydrazinyl-2-oxoethyl)(methyl) carbamate hydrochloride]?
**A.** static or cidal effect [8]: cidal; duration of treatment giving a cidal effect [8]: cidal effect after ten days of treatment; efficacy against TM91-C235 compared with D6 [6]: equally effective; Toxicity [1]: >1000 nM; Day of Death ([3]; 25 mg/kg oral gavage): None; Day of Death ([3]; 100 mg/kg oral gavage): None; toxic effects on oral dosing (survival, well-being criteria) [3]: all mice were alive and appeared healthy; increased survival [10]: 1 days

**Q.** Which results are given for “N-(2,3-dihydrobenzo[b][1,4]dioxin-6-yl)-2-hydroxybenzamide [Compound 3ab]”?
**A.** MIC50 [5]: >1 µM; MIC90 [5]: >1 µM; activity against T. gondii tachyzoites in words [5]: devoid of activity; also recorded: inactive

**Q.** For “N-(2,4-dichlorophenyl)-5-chloro-2-hydroxybenzamide [Compound 3n]”, which “activity” value [5] is on record?
**A.** Its value is “slight activity; also recorded: active”.

**Q.** With “N-(2,4-difluorophenyl)-5-chloro-2-hydroxybenzamide [Compound 3o]” as the compound, how does the MIC50 [5] read?
**A.** Its MIC50 is over 1 µM.

**Q.** And the MIC90 [5]?
**A.** The MIC90 was over 1 µM.

**Q.** And the “activity” value [5]?
**A.** Its value is “inactive”.

**Q.** Which “activity” value [5] does the source give for “N-(2-chloro-5-nitrophenyl)-5-methyl-2-hydroxybenzamide [Compound 3m]” here?
**A.** The value was “decreased potency; also recorded: inactive; also recorded: about one-half as active as 4”.

Source: PMC3498903 (Journal of medicinal chemistry, 2012)
